From ChEMBL document CHEMBL4014264, “Benzoyltyramine Alkaloids Atalantums A-G from the Peels of Atalantia monophylla and Their Cytotoxicity against Cholangiocarcinoma Cell Lines” (J Nat Prod, 2017)

How the values were obtained:
[1] = Cytotoxicity against human KKU-M213 cells assessed as reduction in cell viability after 72 hrs by SRB assay; type: functional, cell-based; details: KKU-M213, 72 h
Method in brief: (§1)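 Cholangiocarcinoma cells seeded at (1−2) × 10^4 cells/well, grown 24 h at 37 °C, then dosed in triplicate to final 0.025−20 μg/well, with 0.1% DMSO solvent control. Starting plates read after 1 h, treated plates after 72 h, by SRB. Viability % = (OD treated day 3 − OD start)/(OD control day 3 − OD start) × 100. IC50 taken from dose–response curves.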

[2] = Cytotoxicity against human KKU-M214 cells assessed as reduction in cell viability after 72 hrs by SRB assay; type: functional, cell-based; details: KKU-M214, 72 h; method in brief: as §1
[3] = Cytotoxicity against human KKU-M156 cells assessed as reduction in cell viability after 72 hrs by SRB assay; type: functional, cell-based; details: KKU-M156, 72 h; method in brief: as §1
[4] = Potency index, ratio of ellipticine IC50 to compound IC50 for human KKU-M156 cells; type: functional

Row | Compound | IC50 [1] | IC50 [2] | IC50 [3] | Ratio IC50 [4]
1 | CC(=O)OC(CC1OC1(C)C)/C(C)=C/COc1ccc(CCNC(=O)c2ccccc2)cc1 (stereo unspecified) | 11.1 µM | 31.5 µM | 29.1 µM | –
2 | CCCCCCCCCCCCCC(=O)OC(CC(OC(C)=O)C(C)(C)O)/C(C)=C/COc1ccc(CCNC(=O)c2ccccc2)cc1 (racemic) | 2.36 µM | 24 µM | 24.5 µM | –
3 | CCCCCCCCCCCCCCCC(=O)OC(CC(O)C(C)(C)O)/C(C)=C/COc1ccc(CCNC(=O)c2ccccc2)cc1 (racemic) | 5.63 µM | 27.4 µM | 2.8 µM | –
4 | C/C(=C\COc1ccc(CCNC(=O)c2ccccc2)cc1)C1CC(O)C(C)(C)O1 (racemic) | 12.2 µM | 7.37 µM | 21.5 µM | –
5 | Cc1c2ccncc2c(C)c2c1[nH]c1ccccc12 [ELLIPTECINE] | 6.58 µM | – | – | –
6 | CCCCCCCCCCCCCCCC(=O)OC(C)(C)C(O)CC(O)/C(C)=C/COc1ccc(CCNC(=O)c2ccccc2)cc1 (racemic) | 16.1 µM | 20.5 µM | 31.5 µM | –
7 | O=c1[nH]cc(F)c(=O)[nH]1 [FLUOROURACIL] | – | 3.76 µM | – | –
8 | CCCCCCCCCCCCCCCC(=O)OC(CC(O)/C(C)=C/COc1ccc(CCNC(=O)c2ccccc2)cc1)C(C)(C)O (racemic) | 23.5 µM | 8.44 µM | 1.97 µM | 4.7
9 | CCCCCCCCCCCCCCCCCC(=O)OC(CC(OC(C)=O)C(C)(C)O)/C(C)=C/COc1ccc(CCNC(=O)c2ccccc2)cc1 (racemic) | 29.1 µM | 12.4 µM | 24 µM | –
10 | CC(=O)OC(CC(O)C(C)(C)O)/C(C)=C/COc1ccc(CCNC(=O)c2ccccc2)cc1 (stereo unspecified) | 28.8 µM | 44.5 µM | 49.7 µM | –
11 | CCCCCCCCCCCCCCCC(=O)OC(CC(OC(C)=O)C(C)(C)O)/C(C)=C/COc1ccc(CCNC(=O)c2ccccc2)cc1 (racemic) | 34.8 µM | 3.06 µM | 22 µM | –
12 | C/C(=C\COc1ccc(CCNC(=O)c2ccccc2)cc1)C(O)CC(O)C(C)(C)O (stereo unspecified) | 25.8 µM | 11.1 µM | 26.8 µM | –
13 | CCCCCCCCCCCCCCCC(=O)OC(CC1OC1(C)C)/C(C)=C/COc1ccc(CCNC(=O)c2ccccc2)cc1 (stereo unspecified) | 2.71 µM | 14.9 µM | 21 µM | –
